Reference: ChEMBL document CHEMBL1140865, “Studies on anti-HIV quinolones: new insights on the C-6 position” (Bioorg Med Chem, 2009)
In brackets after ≈: the same amount, converted by molar mass.

Columns and labels:
[1] = tested on: Human immunodeficiency virus; assay: Antiviral activity against HIV 3B in human MT4 cells assessed as inhibition of virus-induced cytopathogenicity by MTT assay; assay type: functional, organism-based; conditions: Human immunodeficiency virus 1, 3B
How it was run: (§1)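 MT-4 cells resuspended at 6 × 10⁵ cells/mL, infected with HIV-1 IIIB or HIV-2 ROD at 100–300 CCID50, serial 5-fold compound dilutions. After 5 days, viability read by MTT reduction at 540 and 690 nm, median OD of three wells. EC50 = concentration giving 50% protection from viral cytopathic effect; mean ± SD of three separate experiments.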

[2] = tested on: Human immunodeficiency virus; assay: Antiviral activity against HIV ROD in human MT4 cells assessed as inhibition of virus-induced cytopathogenicity by MTT assay; assay type: functional, organism-based; conditions: Human immunodeficiency virus 2, ROD; how it was run: as §1
[3] = Cytotoxicity against mock-infected human MT4 cells by MTT assay; assay type: cell-based
How it was run: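 Mock-infected MT-4 cells (6 × 10⁵ cells/mL) exposed to serial 5-fold compound dilutions in parallel with infected cultures. After 5 days, viability measured by MTT formazan absorbance (540 and 690 nm; median OD of three wells). CC50 = concentration reducing OD540 of mock-infected control by 50%; mean ± SD of three separate experiments.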

[4] = Selectivity index, ratio of CC50 for human MT4 cells to EC50 for HIV 3B; assay type: toxicity, cell-based; conditions: read-out: Ratio CC50/EC50
[5] = Selectivity index, ratio of CC50 for human MT4 cells to EC50 for HIV ROD; assay type: toxicity, cell-based; conditions: read-out: Ratio CC50/EC50
[6] = tested on: Human immunodeficiency virus; assay: Antiviral activity against HIV 3B in PHA-stimulated human PBMC assessed as inhibition of p24 antigen production by ELISA; assay type: functional, organism-based; conditions: Human immunodeficiency virus 1, 3B
How it was run: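 PBMCs from healthy donors isolated by density centrifugation, PHA-stimulated 3 days, washed, plated at 2 × 10⁵ per 200 µL with serial compound dilutions and infected with HIV at 1000 CCID50 per mL. On day 4, supernatant partly replaced with fresh compound-containing medium. At day 7, p24 in supernatant measured by ELISA. EC50 = 50% inhibition of p24; mean ± SD, at least two experiments.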

[7] = Cytotoxicity against mock-infected human PBMC; assay type: cell-based
How it was run: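 Mock-infected PHA-stimulated PBMCs cultured with serial compound dilutions. Viability determined by trypan blue exclusion. CC50 = concentration reducing viability by 50%; mean ± SD of at least two separate experiments.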

[8] = Selectivity index, ratio of IC50 for human PBMC to IC50 for HIV 3B

EC50 [6] | SMILES | EC50 [1] | EC50 [2] | CC50 [3] | selectivity ratio [4] | selectivity ratio [5] | CC50 [7] | Ratio CC50/EC50 [8]
 | COc1cc2c(=O)c(C(=O)O)cn(C)c2cc1N1CCN(c2nc3ccccc3s2)CC1 | > 0.05 µg/mL | > 0.05 µg/mL | 0.05 µg/mL (≈ 0.111 µM) | < 1 | < 1 |  | 
0.4 µg/mL (≈ 0.894 µM) | Cn1cc(C(=O)O)c(=O)c2cc(O)c(N3CCN(c4cccc(C(F)(F)F)c4)CC3)cc21 | ≥ 1.13 µg/mL | ≥ 0.133 µg/mL | 1.13 µg/mL (≈ 2.53 µM) |  |  | 1.61 µg/mL (≈ 3.6 µM) | 4
 | Cn1cc(C(=O)O)c(=O)c2cc(C(F)(F)F)c(N3CCN(c4nc5ccccc5s4)CC3)cc21 | > 0.54 µg/mL | > 0.54 µg/mL | 0.54 µg/mL (≈ 1.11 µM) | < 1 | < 1 |  | 
 | Cn1cc(C(=O)O)c(=O)c2cc(C(F)(F)F)c(N3CCN(c4ccccn4)CC3)cc21 | > 13.9 µg/mL | > 13.9 µg/mL | 13.9 µg/mL (≈ 32.2 µM) | < 1 | < 1 |  | 
 | Cn1cc(C(=O)O)c(=O)c2cc(O)c(N3CCN(c4cnccn4)CC3)cc21 | > 125 µg/mL | > 125 µg/mL | > 125 µg/mL | < 1 | < 1 |  | 
 | Cn1cc(C(=O)O)c(=O)c2cc(C(F)(F)F)c(N3CCN(c4cccc(C(F)(F)F)c4)CC3)cc21 | > 1.65 µg/mL | > 1.65 µg/mL | 1.65 µg/mL (≈ 3.3 µM) | < 1 | < 1 |  | 
 | Cn1cc(C(=O)O)c(=O)c2cc(O)c(N3CCN(c4nc5ccccc5s4)CC3)cc21 | > 0.02 µg/mL | > 0.02 µg/mL | 0.02 µg/mL (≈ 0.0458 µM) | < 1 | < 1 |  | 
0.26 µg/mL (≈ 0.604 µM) | Cn1cc(C(=O)O)c(=O)c2cc(O)c(N3CCN(c4ccc5ccccc5n4)CC3)cc21 | 0.08 µg/mL (≈ 0.186 µM) | 0.033 µg/mL (≈ 0.0767 µM) | 0.47 µg/mL (≈ 1.09 µM) | 6 | 14 | 1.91 µg/mL (≈ 4.44 µM) | 7
0.39 µg/mL (≈ 1.03 µM) | Cn1cc(C(=O)O)c(=O)c2cc(O)c(N3CCN(c4ccccn4)CC3)cc21 | 1.85 µg/mL (≈ 4.86 µM) | 1.31 µg/mL (≈ 3.44 µM) | > 125 µg/mL | > 68 | > 96 | ≥ 17.2 µg/mL | >=44
 | Cc1ccnc2c1NC(=O)c1cccnc1N2C1CC1 [NEVIRAPINE] | 0.023 µg/mL (≈ 0.0864 µM) | > 4 µg/mL | > 4 µg/mL | > 176 |  |  | 
1.78 µg/mL (≈ 4.51 µM) | COc1cc2c(=O)c(C(=O)O)cn(C)c2cc1N1CCN(c2ccccn2)CC1 | 0.47 µg/mL (≈ 1.19 µM) | 0.4 µg/mL (≈ 1.01 µM) | 2.55 µg/mL (≈ 6.47 µM) | 5 | 6.5 | 8.46 µg/mL (≈ 21.4 µM) | 5
 | Cn1cc(C(=O)O)c(=O)c2cc(N)c(N3CCN(c4ccccn4)CC3)cc21 | 0.058 µg/mL (≈ 0.153 µM) | 0.097 µg/mL (≈ 0.256 µM) |  | 15 | 10 |  | 
 | Cc1cn([C@H]2C[C@H](N=[N+]=[N-])[C@@H](CO)O2)c(=O)[nH]c1=O [ZIDOVUDINE] | 0.0015 µg/mL (≈ 0.00561 µM) | 0.0008 µg/mL (≈ 0.00299 µM) | 2.01 µg/mL (≈ 7.52 µM) | 1340 | 2480 |  | 
